This passage reports inhibition and fold change (FC) results from ChEMBL document CHEMBL5653631, “A Potent and Selective ULK1 Inhibitor Suppresses Autophagy and Sensitizes Cancer Cells to Nutrient Stress” (iScience, 2018).

SMILES strings stand for the structures.

For test [1], the target named is Glycogen synthase kinase-3 alpha (Homo sapiens) (UniProt P49840). Kind of test: Inhibition of human recombinant GSK3A at 15 nM in presence of ATP by radiometric assay relative to control.
Test [2] concerns the target T1, Muscle, skeletal receptor tyrosine-protein kinase (Homo sapiens) (UniProt O15146).
T1 sequence (whole entry): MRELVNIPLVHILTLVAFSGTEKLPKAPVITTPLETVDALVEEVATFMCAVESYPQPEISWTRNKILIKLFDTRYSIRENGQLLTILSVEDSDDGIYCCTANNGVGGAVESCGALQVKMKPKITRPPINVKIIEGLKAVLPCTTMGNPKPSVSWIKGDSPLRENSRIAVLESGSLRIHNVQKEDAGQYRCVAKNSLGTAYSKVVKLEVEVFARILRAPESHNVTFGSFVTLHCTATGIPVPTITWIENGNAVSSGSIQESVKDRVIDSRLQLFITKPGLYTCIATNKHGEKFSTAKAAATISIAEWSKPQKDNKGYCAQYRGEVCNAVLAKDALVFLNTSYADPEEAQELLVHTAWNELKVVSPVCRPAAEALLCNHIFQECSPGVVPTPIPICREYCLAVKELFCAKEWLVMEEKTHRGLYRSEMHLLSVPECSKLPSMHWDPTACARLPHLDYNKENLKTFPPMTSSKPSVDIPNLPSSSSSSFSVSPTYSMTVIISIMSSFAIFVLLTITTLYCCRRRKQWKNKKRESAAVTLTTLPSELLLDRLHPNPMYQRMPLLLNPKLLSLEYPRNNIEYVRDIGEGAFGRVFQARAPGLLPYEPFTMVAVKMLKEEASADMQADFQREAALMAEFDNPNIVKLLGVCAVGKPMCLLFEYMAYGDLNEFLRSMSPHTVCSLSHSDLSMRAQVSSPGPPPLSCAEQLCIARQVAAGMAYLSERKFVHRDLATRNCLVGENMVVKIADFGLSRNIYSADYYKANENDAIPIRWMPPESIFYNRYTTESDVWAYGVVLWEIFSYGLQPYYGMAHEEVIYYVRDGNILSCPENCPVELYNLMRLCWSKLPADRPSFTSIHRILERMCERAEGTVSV
Put plainly: Inhibition of human recombinant MUSK at 40 nM related to control ULK1.

Test [3] deals with Serine/threonine-protein kinase PLK3 (Homo sapiens) (UniProt Q9H4B4). Kind of test: Inhibition of human recombinant PLK3 at 40 nM related to control ULK1.
Test [4] concerns the target T2, Inhibitor of nuclear factor kappa-B kinase subunit beta (Homo sapiens) (UniProt O14920).
T2 sequence (whole entry): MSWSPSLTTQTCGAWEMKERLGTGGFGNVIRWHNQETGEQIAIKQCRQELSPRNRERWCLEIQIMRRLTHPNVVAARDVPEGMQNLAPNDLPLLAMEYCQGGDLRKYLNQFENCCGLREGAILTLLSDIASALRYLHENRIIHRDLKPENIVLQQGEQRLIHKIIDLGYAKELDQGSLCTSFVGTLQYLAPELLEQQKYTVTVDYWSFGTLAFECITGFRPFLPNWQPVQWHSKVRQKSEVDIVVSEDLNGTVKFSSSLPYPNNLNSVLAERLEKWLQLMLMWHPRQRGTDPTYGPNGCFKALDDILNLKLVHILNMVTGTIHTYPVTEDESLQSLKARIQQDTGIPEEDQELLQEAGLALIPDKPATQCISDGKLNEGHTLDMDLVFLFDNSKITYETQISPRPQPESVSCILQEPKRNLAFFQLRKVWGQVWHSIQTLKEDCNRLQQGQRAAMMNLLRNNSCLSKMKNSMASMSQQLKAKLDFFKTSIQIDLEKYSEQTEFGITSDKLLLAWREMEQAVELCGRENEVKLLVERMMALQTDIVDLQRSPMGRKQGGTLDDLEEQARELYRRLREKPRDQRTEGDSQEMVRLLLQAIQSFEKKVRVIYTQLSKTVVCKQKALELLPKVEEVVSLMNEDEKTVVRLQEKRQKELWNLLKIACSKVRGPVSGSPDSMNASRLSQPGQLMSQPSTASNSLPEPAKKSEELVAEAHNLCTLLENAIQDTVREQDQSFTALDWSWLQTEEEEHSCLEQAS
Put plainly: Inhibition of human recombinant IKKb at 40 nM related to control ULK1.

Test [5] has as its target Serine/threonine-protein kinase 32C (Homo sapiens) (UniProt Q86UX6). Kind of test: Inhibition of human recombinant YANK3 at 40 nM related to control ULK1.
Test [6] addresses MAP kinase-activated protein kinase 3 (Homo sapiens) (UniProt Q16644). Put plainly: Inhibition of human recombinant MAPKAPK3 at 40 nM related to control ULK1.
In test [7] the target is SRSF protein kinase 2 (Homo sapiens) (UniProt P78362). Kind of test: Inhibition of human recombinant SRPK2 at 500 nM related to control ULK1.
Test [8] deals with Serine-protein kinase ATM (Homo sapiens) (UniProt Q13315). Put plainly: Inhibition of human recombinant ATM at 500 nM related to control ULK1. The essentials: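 Panel of 327 recombinant human kinases, each assayed in vitro by radiometric activity assay in duplicate at a single inhibitor concentration per compound, chosen with reference to its ULK1 inhibition. Activity remaining was expressed as percent of vehicle control, and percent inhibition was calculated as 100 minus percent activity remaining.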

Test [9] deals with Rho-associated protein kinase 1 (Homo sapiens) (UniProt Q13464). Put plainly: Inhibition of human recombinant ROCK1 at 500 nM related to control ULK1.
Test [10] addresses T3, Myotonin-protein kinase (Homo sapiens) (UniProt Q09013).
T3 sequence (whole entry): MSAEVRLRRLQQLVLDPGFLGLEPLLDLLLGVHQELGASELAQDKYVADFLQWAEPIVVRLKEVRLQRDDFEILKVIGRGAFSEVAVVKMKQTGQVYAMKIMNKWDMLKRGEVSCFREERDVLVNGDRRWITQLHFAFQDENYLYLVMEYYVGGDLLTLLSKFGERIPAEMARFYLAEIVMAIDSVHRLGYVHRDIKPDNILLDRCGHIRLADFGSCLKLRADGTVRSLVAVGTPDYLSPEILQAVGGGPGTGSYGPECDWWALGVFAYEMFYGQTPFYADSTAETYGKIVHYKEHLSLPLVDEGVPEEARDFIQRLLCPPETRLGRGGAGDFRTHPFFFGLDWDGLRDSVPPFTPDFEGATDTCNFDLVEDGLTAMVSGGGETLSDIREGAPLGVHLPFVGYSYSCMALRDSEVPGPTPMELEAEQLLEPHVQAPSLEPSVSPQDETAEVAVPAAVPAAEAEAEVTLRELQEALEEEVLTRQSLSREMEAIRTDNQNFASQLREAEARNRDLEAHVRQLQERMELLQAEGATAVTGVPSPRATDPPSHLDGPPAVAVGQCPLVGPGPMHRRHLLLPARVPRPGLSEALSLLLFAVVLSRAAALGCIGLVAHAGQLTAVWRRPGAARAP
Kind of test: Inhibition of human recombinant DMPK1 at 500 nM related to control ULK1.

The target in test [11] is Serine/threonine-protein kinase MARK1 (Homo sapiens) (UniProt Q9P0L2). Put plainly: Inhibition of human recombinant MARK1 at 500 nM related to control ULK1.
Sequence of Serine/threonine-protein kinase MARK1 (Homo sapiens) (Q9P0L2 whole entry, looked up): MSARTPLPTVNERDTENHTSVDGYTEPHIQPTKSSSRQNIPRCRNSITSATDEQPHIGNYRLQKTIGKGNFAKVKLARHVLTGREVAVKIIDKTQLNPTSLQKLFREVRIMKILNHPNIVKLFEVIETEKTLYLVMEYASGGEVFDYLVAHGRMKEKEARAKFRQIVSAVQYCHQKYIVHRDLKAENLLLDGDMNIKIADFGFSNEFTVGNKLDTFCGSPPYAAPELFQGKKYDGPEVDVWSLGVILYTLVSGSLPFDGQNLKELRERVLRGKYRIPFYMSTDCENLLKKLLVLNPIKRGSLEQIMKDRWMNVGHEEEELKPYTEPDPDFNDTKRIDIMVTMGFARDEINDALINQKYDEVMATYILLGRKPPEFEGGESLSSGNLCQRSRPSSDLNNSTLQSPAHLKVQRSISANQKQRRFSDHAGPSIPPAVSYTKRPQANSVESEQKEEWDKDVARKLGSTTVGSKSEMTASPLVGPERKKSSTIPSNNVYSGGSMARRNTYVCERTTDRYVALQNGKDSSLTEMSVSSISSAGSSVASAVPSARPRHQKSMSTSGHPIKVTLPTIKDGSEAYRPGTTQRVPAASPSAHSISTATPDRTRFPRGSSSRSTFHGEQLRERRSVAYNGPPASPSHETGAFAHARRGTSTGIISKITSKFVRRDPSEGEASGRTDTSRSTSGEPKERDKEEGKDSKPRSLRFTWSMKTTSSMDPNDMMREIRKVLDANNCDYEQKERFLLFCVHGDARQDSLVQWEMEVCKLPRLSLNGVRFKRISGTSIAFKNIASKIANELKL

Sequence of Serine/threonine-protein kinase PLK3 (Homo sapiens) (Q9H4B4 whole entry, looked up): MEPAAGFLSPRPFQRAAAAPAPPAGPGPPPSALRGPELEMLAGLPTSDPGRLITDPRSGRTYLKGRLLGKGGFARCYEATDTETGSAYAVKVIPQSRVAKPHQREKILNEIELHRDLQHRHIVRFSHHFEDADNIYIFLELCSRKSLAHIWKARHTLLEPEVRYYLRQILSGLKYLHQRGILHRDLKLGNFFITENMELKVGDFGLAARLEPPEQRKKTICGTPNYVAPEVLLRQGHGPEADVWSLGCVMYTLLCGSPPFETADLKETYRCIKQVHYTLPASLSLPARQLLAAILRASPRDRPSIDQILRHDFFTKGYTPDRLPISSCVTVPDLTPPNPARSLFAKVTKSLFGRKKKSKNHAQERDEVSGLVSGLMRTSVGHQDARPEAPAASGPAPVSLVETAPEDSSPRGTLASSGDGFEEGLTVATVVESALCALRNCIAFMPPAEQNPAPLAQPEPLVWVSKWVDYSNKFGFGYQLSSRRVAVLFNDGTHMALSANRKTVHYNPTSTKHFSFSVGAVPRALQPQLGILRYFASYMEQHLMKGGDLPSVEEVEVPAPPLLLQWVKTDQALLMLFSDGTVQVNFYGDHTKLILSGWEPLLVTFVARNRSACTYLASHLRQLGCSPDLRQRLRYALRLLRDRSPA
Sequence of Serine/threonine-protein kinase 32C (Homo sapiens) (Q86UX6 whole entry): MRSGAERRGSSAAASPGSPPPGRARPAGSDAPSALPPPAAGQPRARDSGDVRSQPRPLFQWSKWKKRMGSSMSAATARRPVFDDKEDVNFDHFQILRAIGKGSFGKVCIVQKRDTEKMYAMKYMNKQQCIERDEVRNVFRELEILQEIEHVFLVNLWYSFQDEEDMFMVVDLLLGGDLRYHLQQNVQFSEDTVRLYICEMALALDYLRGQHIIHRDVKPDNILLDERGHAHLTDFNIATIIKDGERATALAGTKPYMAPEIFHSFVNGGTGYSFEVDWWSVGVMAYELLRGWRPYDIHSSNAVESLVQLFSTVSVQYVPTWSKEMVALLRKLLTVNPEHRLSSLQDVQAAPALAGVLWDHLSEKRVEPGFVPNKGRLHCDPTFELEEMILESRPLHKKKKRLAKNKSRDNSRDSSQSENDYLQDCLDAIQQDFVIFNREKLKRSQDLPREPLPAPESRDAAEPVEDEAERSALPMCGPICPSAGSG
Sequence of SRSF protein kinase 2 (Homo sapiens) (P78362 whole entry, looked up): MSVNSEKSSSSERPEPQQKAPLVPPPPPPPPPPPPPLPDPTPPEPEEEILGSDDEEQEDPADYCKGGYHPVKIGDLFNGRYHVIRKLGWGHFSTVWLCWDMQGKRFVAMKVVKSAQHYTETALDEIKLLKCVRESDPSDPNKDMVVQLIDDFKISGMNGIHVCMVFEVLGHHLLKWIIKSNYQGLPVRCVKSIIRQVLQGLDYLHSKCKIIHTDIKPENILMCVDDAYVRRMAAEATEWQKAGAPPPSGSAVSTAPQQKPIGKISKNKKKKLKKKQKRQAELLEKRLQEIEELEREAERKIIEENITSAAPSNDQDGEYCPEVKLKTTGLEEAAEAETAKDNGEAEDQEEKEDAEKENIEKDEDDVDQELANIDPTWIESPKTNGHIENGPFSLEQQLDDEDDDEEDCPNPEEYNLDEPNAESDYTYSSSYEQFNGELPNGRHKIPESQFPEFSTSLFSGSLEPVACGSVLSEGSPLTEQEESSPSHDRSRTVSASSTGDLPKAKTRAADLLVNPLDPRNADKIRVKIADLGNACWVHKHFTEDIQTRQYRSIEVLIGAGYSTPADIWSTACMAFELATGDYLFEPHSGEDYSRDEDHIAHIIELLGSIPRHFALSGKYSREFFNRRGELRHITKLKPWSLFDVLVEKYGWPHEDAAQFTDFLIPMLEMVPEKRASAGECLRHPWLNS
Sequence of Rho-associated protein kinase 1 (Homo sapiens) (Q13464 2-1354 limits assumed): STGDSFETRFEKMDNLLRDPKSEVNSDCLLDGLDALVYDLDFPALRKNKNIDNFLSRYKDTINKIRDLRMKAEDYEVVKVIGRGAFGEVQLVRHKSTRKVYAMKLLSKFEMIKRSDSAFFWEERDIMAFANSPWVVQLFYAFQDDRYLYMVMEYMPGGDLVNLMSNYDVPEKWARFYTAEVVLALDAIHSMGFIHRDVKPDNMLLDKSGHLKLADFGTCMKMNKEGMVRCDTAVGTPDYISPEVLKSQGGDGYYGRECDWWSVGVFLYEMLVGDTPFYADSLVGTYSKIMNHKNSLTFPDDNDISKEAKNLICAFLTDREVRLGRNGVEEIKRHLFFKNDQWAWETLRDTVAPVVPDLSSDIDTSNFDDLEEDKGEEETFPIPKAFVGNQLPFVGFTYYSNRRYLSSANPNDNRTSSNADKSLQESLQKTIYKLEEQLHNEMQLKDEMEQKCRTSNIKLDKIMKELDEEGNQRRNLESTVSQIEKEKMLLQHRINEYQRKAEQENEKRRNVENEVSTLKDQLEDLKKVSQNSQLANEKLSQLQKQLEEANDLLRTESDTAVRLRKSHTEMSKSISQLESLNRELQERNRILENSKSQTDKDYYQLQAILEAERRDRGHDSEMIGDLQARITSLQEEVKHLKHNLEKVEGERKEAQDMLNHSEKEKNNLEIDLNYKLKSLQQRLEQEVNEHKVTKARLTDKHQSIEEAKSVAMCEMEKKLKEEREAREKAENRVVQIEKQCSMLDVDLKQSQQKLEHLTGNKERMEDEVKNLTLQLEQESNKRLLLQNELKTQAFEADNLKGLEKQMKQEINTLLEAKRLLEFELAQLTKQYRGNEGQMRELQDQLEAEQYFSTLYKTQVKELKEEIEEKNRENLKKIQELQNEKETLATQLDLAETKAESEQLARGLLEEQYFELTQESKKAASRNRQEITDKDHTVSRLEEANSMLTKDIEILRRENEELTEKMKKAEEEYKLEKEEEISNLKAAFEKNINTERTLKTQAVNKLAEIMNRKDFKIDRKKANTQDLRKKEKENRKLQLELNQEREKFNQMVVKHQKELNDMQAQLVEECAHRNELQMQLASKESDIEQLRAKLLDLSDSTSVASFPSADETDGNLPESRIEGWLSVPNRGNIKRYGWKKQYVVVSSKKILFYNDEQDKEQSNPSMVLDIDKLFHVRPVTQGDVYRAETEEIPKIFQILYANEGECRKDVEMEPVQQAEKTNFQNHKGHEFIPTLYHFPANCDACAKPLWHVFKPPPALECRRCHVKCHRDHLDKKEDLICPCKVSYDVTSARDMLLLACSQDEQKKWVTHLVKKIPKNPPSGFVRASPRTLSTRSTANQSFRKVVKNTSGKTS
Sequence of Glycogen synthase kinase-3 alpha (Homo sapiens) (P49840 2-483 limits assumed): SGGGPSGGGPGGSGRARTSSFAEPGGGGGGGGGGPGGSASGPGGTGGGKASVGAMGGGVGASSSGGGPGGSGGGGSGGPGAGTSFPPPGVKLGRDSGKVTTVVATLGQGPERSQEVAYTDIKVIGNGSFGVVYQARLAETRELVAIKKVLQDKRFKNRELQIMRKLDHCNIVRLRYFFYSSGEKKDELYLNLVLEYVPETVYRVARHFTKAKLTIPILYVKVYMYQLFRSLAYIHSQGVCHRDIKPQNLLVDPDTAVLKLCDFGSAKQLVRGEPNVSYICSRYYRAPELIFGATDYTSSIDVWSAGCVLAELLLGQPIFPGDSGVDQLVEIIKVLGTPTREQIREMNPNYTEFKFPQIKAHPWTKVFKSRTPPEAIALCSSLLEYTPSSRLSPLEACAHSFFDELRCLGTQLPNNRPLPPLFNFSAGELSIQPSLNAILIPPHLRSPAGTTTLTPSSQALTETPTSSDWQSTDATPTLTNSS
Sequence of MAP kinase-activated protein kinase 3 (Homo sapiens) (Q16644 whole entry, looked up): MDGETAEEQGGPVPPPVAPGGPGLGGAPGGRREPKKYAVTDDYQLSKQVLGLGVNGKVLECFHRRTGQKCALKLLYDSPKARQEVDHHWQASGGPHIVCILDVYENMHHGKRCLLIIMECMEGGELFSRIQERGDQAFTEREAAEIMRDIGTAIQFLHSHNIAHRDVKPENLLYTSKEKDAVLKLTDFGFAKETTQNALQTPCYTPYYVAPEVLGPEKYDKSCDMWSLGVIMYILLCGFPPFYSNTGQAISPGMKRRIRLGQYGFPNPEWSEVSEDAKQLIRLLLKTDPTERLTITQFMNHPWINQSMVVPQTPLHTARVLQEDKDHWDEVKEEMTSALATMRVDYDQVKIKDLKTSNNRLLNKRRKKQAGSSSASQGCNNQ

Regarding `CC(C)[C@H](NC(=O)c1cc(-c2cnn3cc(-c4ccc(OCCN5CCCCC5)cc4)cnc23)cs1)C(F)(F)F`, the inhibition in test [1] was determined as 0%.
`O=C(N[C@@H](C1CC1)C(F)(F)F)c1cc(-c2cnn3cc(-c4ccc(F)cc4)cnc23)cs1`: the fold change (FC) in [2] turned out to be 0.18; in test [3], 0; in [4] it was 0; in test [5] it was 0.07; in test [6], 0.
As for `CNC(=O)c1ccccc1Oc1nc(Nc2cc(OC)c(OC)c(OC)c2)ncc1Br`, the fold change (FC) in test [7] was determined as 0.07; in test [8], 0.03; in test [9], 0; in test [10], 0; in [11], 0.73.
